# Variants at the floor of the assay were thinned out.
# B1: tRNA (parent)
# chain: GUUCCGUUGGCGUAAUGGUAACGCGUCUCCCUCCUAAGGAGAAGACUGCGGGUUCGAGUCCCGUACGGAACG
# Variants of: B1
# Assay: yeast fitness relative to wild type (ratio to wild type); higher = fitter; tRNA-Arg(CCU), competitive growth, 37 C, YPD
# Outline: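 Amplicons of the tRNA-Arg(CCU) gene were sequenced, 100-nucleotide paired-end, from the start population and from each end population of a pooled yeast competition. The competition, in six parallel replicates, lasted 24 hours in YPD at 37°C. Fitness relative to wild type was calculated from changes in genotype frequencies. Genotypes had to have ≥ 100 starting reads, and estimates < 0.5 were set to 0.5.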
row,Variant,yeast fitness
1,GUUCCGUUGGCGUAUUGGUAACGCAUCUCCCUCCUAAGGAGAAGAUUGCGGGUUCAAGUCCCGUACGGAACG,1.04
2,GUUCCGUUGGCGUAUUGGUAACGCAUCUCCCUCCUAAGGAGAACACUGCGGGUUCGAGUCCCGUACGGAACG,0.566
3,GUUCCGUUGGCGUAUUGGUAACGCAUCUCCCUCCUAAGGAGAACACUGCGGAUUCGAGUCCCGUACGGAACG,≤ 0.5
4,GUUCCGUUGGCGUAUUGGUAACGCAUCUCCCUCCUAAGGAGAACACUGCGGGUUCGAGUCCCGUACUGAACG,0.522
5,GUUCCGUUGGCGUAUUGGUAACGCAUCUCCCUCCUAAGGAGAAGACUGCGGGUUCGAGUCCCGUACGAAACG,0.698
6,GUUCCGUUGGCGUAUUGGUAACGCCUCUCCCUCCUAAGGAGAAGACUGCGGGUUCGAGUCCCGUACGGAACG,0.583
7,GUUCCGUUGGCGUAUUGGUAACGCCUCUCCCUCCUAAGGAGAAGACUGCGGGUUCGGGUCCCGUACGGAACG,≤ 0.5
8,GUUCCGUUGGCGUAUUGGUAACGCCUCUCCCUCCUAAGGAGAAGACUGGGGGUUCGAGGCCCGUACGGAACG,≤ 0.5
9,GUUCCGUUGGCGUAUUGGUAACGCCUCUCCCUCCUAAGGAGAAGACUGCGGGUUCGAGUCGCGUACGGAACG,≤ 0.5
10,GUUCCGUUGGCGUAUUGGUAACGCCUCUCCCUCCUAAGGAGAAGACUGCGGGUUCGAGUCUCCUACGGAACG,0.545
11,GUUCCGUUGGCGUAUUGGUAACGCCUCUCCCUCCUAAGGAGAAGACUGCGGGUUCGAGACCCGUACGGAACG,≤ 0.5
12,GUUCCGUUGGCGUAUUGGUAACGCGUCUCCCUCCUAAAGAGAAGACUGCGGGUUCGAGUCCCGUACGGAACG,0.635
13,GUUCCGUUGGCGUAUUGGUAACGCGUCUCCCUCCUAAAGCGAAGACUGCGGGUUCGAGUCCCGUACGGAACG,≤ 0.5
14,GUUCCGUUGGCGUAUUGGUAACGCGUCUCCCUCCUAACGAGACGACUGCGGGUUCGAGUCCCGUACGGAACG,≤ 0.5
15,GUUCCGUUGGCGUAUUGGUAACGCGUCUCCCUCCUAACGAGAAGAUUGCGGGUUCGAGUCCCGUACGGUGCG,≤ 0.5
16,GUUCCGUUGGCGUAUUGGUAACGCGUCUCCCUCCUAACAAGACGACUGCGGGUUCGAGUCCCGUACGGAACG,≤ 0.5
17,GUUCCGUUGGCGUAUUGGUAACGCGUCUCCCUCCUAACAAGACGACUGCGGGUCCGAGUGCCGUCCGGAACG,≤ 0.5
18,GUUCCGUUGGCGUAUUGGUAACGCGUCUCCCUCCUAACGAGAAGACUGCGCGUUCGAGUCCCGUACGGACCG,≤ 0.5
19,GUUCCGUUGGCGUAUUGGUAACGCGUCUCCCUCCUAAGAAGAAGACUGCGGGUUCGGGUCCCGUACGGAACG,≤ 0.5
20,GUUCCGUUGGCGUAUUGGUAACGCGUCUCCCUCCUAAGCAGAAGACUGCGGGUUCGAGUCCCGUACGGAACG,0.597
21,GUUCCGUUGGCGUAUUGGUAACGCGUCUCCCUCCUAAGGAGAAAACUGCGGGUUCGAGUCCCGUACGGAACG,0.65
22,GUUCCGUUGGCGUAUUGGUAACGCGUCUCCCUCCUAAGGAGAACACUGCGGGUUCGAGUCCCGUACGCAACG,≤ 0.5
23,GUUCCGUUGGCGUAUUGGUAACGCGUCUCCCUCCUAAGGAGAAGACUCCGGGUUCGAGUCCCGUACGGAACG,0.669
24,GUUCCGUUGGCGUAUUGGUAACGCGUCUCCCUCCUAAGGAGAAGACUCCGGGUUCGAGUCCCGUACCGAACG,≤ 0.5
25,GUUCCGUUGGCGUAUUGGUAACGCGUCUCCCUCCUAAGGAGAAGACUGCAGGUUCGAGUCCCGUACGGAACG,0.708

row,Variant,yeast fitness
1,GUUCCGUUGGCGUAUUGGUAACGCGUCUCCCUCCUAAGGAGAAGACUGCAGGUUGGAGUCCCGUACGGAACG,0.666
2,GUUCCGUUGGCGUAUUGGUAACGCGUCUCCCUCCUAAGGAGAAGACUGCCGGUUCGAGUUCCGUACGGAACG,≤ 0.5
3,GUUCCGUUGGCGUAUUGGUAACGCGUCUCCCUCCUAAGGAGAAGACUGCCGGUCCGAGUCCCGUACGGAACG,≤ 0.5
4,GUUCCGUUGGCGUAUUGGUAACGCGUCUCCCUCCUAAGGAGAAGACUGCGGCUUCGAGUCCCGUACGAAACG,≤ 0.5
5,GUUCCGUUGGCGUAUUGGUAACGCGUCUCCCUCCUAAGGAGAAGACUGCGGGUUCCAGUCCCGUACGGAACG,0.549
6,GUUCCGUUGGCGUAUUGGUAACGCGUCUCCCUCCUAAGGAGAAGACUGCGGGUUCUAGUCCCGUACGGAACG,0.657
7,GUUCCGUUGGCGUAUUGGUAACGCGUCUCCCUCCUAAGGAGAAGACUGCGGGUUCGAAUCCCGUACGGAACG,1
8,GUUCCGUUGGCGUAUUGGUAACGCGUCUCCCUCCUAAGGAGAAGACUGCGGGUUCGAAUCCCGUAGGGAACG,0.943
9,GUUCCGUUGGCGUAUUGGUAACGCGUCUCCCUCCUAAGGAGAAGACUGCGGGUUCGACUCCCGUACGGAACG,0.916
10,GUUCCGUUGGCGUAUUGGUAACGCGUCUCCCUCCUAAGGAGAAGACUGCGGGUUCGAGUCCCGUACAGUACG,0.558
11,GUUCCGUUGGCGUAUUGGUAACGCGUCUCCCUCCUAAGGAGAAGACUGCGGGUUCGAGUCCCGUACGAAACG,0.62
12,GUUCCGUUGGCGUAUAGGUAACGCGUGUCCCUCCUAAGGAGAAGACUGCGGGUUUGAGUCCUGUACCGAACG,≤ 0.5
13,GUUCCGUUGGCGUAUCGGUAACGCGUCUCCCUCCUAAGGUGAAGACUGCGGGUUCGAGUCCCGUACGGAACG,≤ 0.5
14,GUUCCGUUGGCGUAUCGGUAACGCGUCUCCCUCCUAAGGAGAAGACUGCGGGUUCGAGUCCCGUGCGGAACG,≤ 0.5
15,GUUCCGUUGGCGUAUCGCUAACGCGUCUACCUCCUAAGGAGAGGGCUGCGGGUUCGAGUCCGGUACGGAACG,≤ 0.5
16,GUUCCGUUGGCGUAUCGGUAACGCGUCUCCCUCCUAACAAGACGACUGCGGGUUCGAGUGCCGUCCGGAACG,≤ 0.5
17,GUUCCGUUGGCGUAUCGGUAACGCGUCUCCCUCCAAAGGAGAAAACUGCGGGUUCGAGUCCCGUACGGAACG,≤ 0.5
18,GUUCCGUUGGCGUAUGGGUAACGCGUCUCCCUCCUAAGGAGAAGACUGCGGGUUAGCGCCCCGUACGGAACG,≤ 0.5
19,GUUCCGUUGGCGUAUGGGUAACGCGUCUCCCUCCUAAGAAGAAGACUGCGGGUUCGAGUGCCGUACGGAGCG,≤ 0.5
20,GUUCCGUUGGCGUAUUGGAAACGCGUCUCCCUCCUAAGGAGAAGACUGCGGGUUCGAGUCCCGUACGGAACG,0.767
21,GUUCCGUUGGCGUAUUGGAGACGCGUCUCCCUCCUAAGGUGAUGACUGCGGGUUCGAGUGCUGUACGGGACG,≤ 0.5
22,GUUCCGUUGGCGUAUUGGAGACGCGUCUCCCUCCUAAGGUGAUGACUGCGGGUUCGAGUGCUGUACGCAACG,≤ 0.5
23,GUUCCGUUGGCGUAUUGGAAACGCGUCUCCCUCCUUAGGAGAAGACUGCGGGUACGAGUCCCGUACGGAACG,≤ 0.5
24,GUUCCGUUGGCGUAUUGGAAACGCGUCUCCCUCCUAAGGAGAAGCCUGCGGGUUUGUGUCCCGUACGGAACG,0.583
25,GUUCCGUUGGCGUAUUGGAAACGAGUCUCCCUCCUAAGGAGAAGACUGCGGGUUCGAGUCCCGUACGGAACG,0.641

row,Variant,yeast fitness
1,GUUCCGUUGGCGUAUUGGCAACGCGUCUCCAUCCUAAGGACAAGACUGCGGGUUCGAGUCCCGUACGGAACG,0.596
2,GUUCCGUUGGCGUAUUGGCAACGCGUCUCCUUCCUAAGGCGAAGACUGCGGGUUCGAGUCCCGUACGGAACG,≤ 0.5
3,GUUCCGUUGGCGUAUUGGCAACGCGUCUCCUUCCUAAGGCGAAGACUGCGGGUUCGUGUCCCGUACGGAACG,≤ 0.5
4,GUUCCGUUGGCGUAUUGGCAACCCGUGUCCCUCCUAAGGAGAAGCCUGCGGGUUCGAGUCCCCUACGGAACG,≤ 0.5
5,GUUCCGUUGGCGUAUUGGCAACGCGUCUCCCUCCUAACGAGAAGACUGCGGGUUCGAGUCCCGUACGGAACG,0.589
6,GUUCCGUUGGCGUAUUGGUAACGCGACUCCCUCCUAAGGAGAAGACUGCGGGUUCGAGUCCCGUACGGAACG,0.666
7,GUUCCGUUGGCGUAUUGGUAACGCGACUCCCUCCUAAGGAGAAGACUGCGGGUUCGCGUCCCGUACGGAACG,≤ 0.5
8,GUUCCGUUGGCGUAUUGGUAACGCGACUCCCUCCUAAGGAGAAGACUGCGGGUUCGAGUUCCGUACAGAACG,≤ 0.5
9,GUUCCGUUGGCGUAUUGGUAACGCGCCUCCCUCCUAAGGAGAAGACUGCGGGUUCGAGUCCCGUACGGAACG,0.81
10,GUUCCGUUGGCGUAUUGGUAACGCGGCUCCCUCCAAAGGAAAAGACUGCGGGUUCGAGUCCCGUACGGAACG,≤ 0.5
11,GUUCCGUUGGCGUAUUGGUAACGCGUCACCCUCCUAAGGAGAAGACUGCGGGUUCGAGUCCCGUACGGAACG,0.57
12,GUUCCGUUGGCGUAUUGGUAACGCGUCACCCUCCUAAGGCGAAGAGUGCGGGUUCGAGUCCCGUACGGAACG,≤ 0.5
13,GUUCCGUUGGCGUAUUGGUAACGCGUCACCCUGCUAAGGAGAAGACUGCGGGUUCGAGUCCCGUACGGAACG,0.561
14,GUUCCGUUGGCGUAUUGGUAACGCGUCACCCUGCUAAGGAGAAGACUGCGGGUUCGAGUCCCGUGCGGAACG,≤ 0.5
15,GUUCCGUUGGCGUAUUGGUAACGCGUCACCCUGCUAAGGAGAAGACUGCGGGUUCAAGUCCCGUACGGAACG,≤ 0.5
16,GUUCCGUUGGCGUAUUGGUAACGCGUCACCCUGCUAAGGAGAAGACUGCGGGUUCGAGUCCCGAACGGAACG,≤ 0.5
17,GUUCCGUUGGCGUAUUGGUAACGCGUCACCCUCCUAAGGAGAAGACUGUGGGUUCGAGACCCGUAAGGAACG,≤ 0.5
18,GUUCCGUUGGCGUAUUGGUAACGCGUCACCCUCCUAAAGAGAAGACUGCGGCUUCGAGUGCCGUACGGAACG,≤ 0.5
19,GUUCCGUUGGCGUAUUGGUAACGCGUCACCCUCCUAAGGAGAAAACUGCGGGUUCGAGUCCCGCACGGAACG,≤ 0.5
20,GUUCCGUUGGCGUAUUGGUAACGCGUCCCCCUCCUAAGGAGAAGACUGCGGGUUGGAGUCCCGUACGGAACG,0.589
21,GUUCCGUUGGCGUAUUGGUAACGCGUCCCCCUCCUAAGGAGAAAACUGCGGGUUCGGGUCCCGUACGGAACG,≤ 0.5
22,GUUCCGUUGGCGUAUUGGUAACGCGUCUCCCCCCUAAGGAGCAGACUGCGGGUUCGAGUCCCGUACGGAACG,0.596
23,GUUCCGUUGGCGUAUUGGUAACGCGUCUCCCCCCUAAGGAGAAGACUGCGGCUUCGAGUCCCGUACGGAACG,0.539
24,GUUCCGUUGGCGUAUUGGUAACGCGUCUCCCGCCUAAGGAGAAAACUGCGGGUUCGAGUCCCGUACGGAACG,0.555
25,GUUCCGUUGGCGUAUUGGUAACGCGUCUCCCGCCUAAGGAGAAAACUGCGGAUUCGAGUCUCGUACGGCACG,≤ 0.5
